Converted amounts (≈) assume the structure as drawn.
Assays:
[1] = test system: Bacillus subtilis; test: Antibacterial activity against Bacillus subtilis ATCC 6633 by broth microdilution method; assay type: functional
In short: (§1)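 Endpoint is the minimum inhibitory concentration, determined by broth microdilution against a panel of susceptible Gram-positive strains. Values are reported as a range spanning two concentrations (for example 8–16). Values above the top concentration tested are given as >16.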

[2] = test system: Staphylococcus epidermidis; test: Antibacterial activity against Staphylococcus epidermidis ATCC 12228 by broth microdilution method; assay type: functional; in short: as §1
[3] = test system: Enterococcus faecalis; test: Antibacterial activity against Enterococcus faecalis ATCC 29212 by broth microdilution method; assay type: functional; in short: as §1
[4] = test system: Enterococcus faecalis; test: Antibacterial activity against Enterococcus faecalis ATCC 14506 by broth microdilution method; assay type: functional; in short: as §1
[5] = test system: Staphylococcus aureus; test: Antibacterial activity against Staphylococcus aureus ATCC 33591 by broth microdilution method; assay type: functional; in short: as §1
[6] = test system: Staphylococcus aureus; test: Antibacterial activity against Staphylococcus aureus ATCC 29213 by broth microdilution method; assay type: functional; in short: as §1
[7] = test system: Staphylococcus aureus; test: Antibacterial activity against Staphylococcus aureus ATCC 33592 by broth microdilution method; assay type: functional; in short: as §1
[8] = test system: Enterococcus faecalis; test: Antibacterial activity against multidrug resistant Enterococcus faecalis ATCC 700802 by broth microdilution method; assay type: functional
[9] = test system: Enterococcus faecium; test: Antibacterial activity against vancomycin-resistant Enterococcus faecium ATCC 700221 by broth microdilution method; assay type: functional
[10] = test system: Staphylococcus aureus; test: Antibacterial activity against Staphylococcus aureus ATCC 25923 by broth microdilution method; assay type: functional; in short: as §1
[11] = test system: Staphylococcus aureus; test: Antibacterial activity against linezolid-resistant Staphylococcus aureus NRS 119 by broth microdilution method; assay type: functional
In short: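 Linezolid-resistant S. aureus strain obtained from NARSA; minimum inhibitory concentration found by broth microdilution and reported as a concentration range.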

[12] = test system: Staphylococcus aureus; test: Antibacterial activity against methicillin-resistant Staphylococcus aureus ATCC 700699 by broth microdilution method; assay type: functional
[13] = test system: Streptococcus pneumoniae; test: Antibacterial activity against multidrug-resistant Streptococcus pneumoniae ATCC 700904 by broth microdilution method; assay type: functional
[14] = test system: Staphylococcus epidermidis; test: Antibacterial activity against Staphylococcus epidermidis ATCC 155 by broth microdilution method; assay type: functional; in short: as §1
[15] = test system: Streptococcus pyogenes; test: Antibacterial activity against Streptococcus pyogenes ATCC 14289 by broth microdilution method

CC(=O)NC[C@H]1CN(c2ccc(N(C)C3CCN(C(=O)/C=C/c4c[nH]c5ccccc45)CC3)c(F)c2)C(=O)O1
MIC [1]: 2 µg/mL (≈ 3.75 µM) | MIC [2]: 4 µg/mL (≈ 7.5 µM) | MIC [3]: 8 µg/mL (≈ 15 µM) | MIC [4]: > 16 µg/mL | MIC [5]: 8 µg/mL (≈ 15 µM) | MIC [6]: > 16 µg/mL | MIC [7]: > 16 µg/mL | MIC [8]: 8 µg/mL (≈ 15 µM) | MIC [9]: 8 µg/mL (≈ 15 µM) | MIC [10]: 8 µg/mL (≈ 15 µM) | MIC [11]: > 16 µg/mL | MIC [12]: 2 µg/mL (≈ 3.75 µM) | MIC [13]: 8 µg/mL (≈ 15 µM) | MIC [14]: 4 µg/mL (≈ 7.5 µM) | MIC [15]: 8 µg/mL (≈ 15 µM)

CC(=O)NC[C@H]1CN(c2ccc(N3CCOCC3)c(F)c2)C(=O)O1 [LINEZOLID]
MIC [1]: 1 µg/mL (≈ 2.96 µM) | MIC [2]: 2 µg/mL (≈ 5.93 µM) | MIC [5]: 1 µg/mL (≈ 2.96 µM) | MIC [10]: 1 µg/mL (≈ 2.96 µM) | MIC [11]: > 16 µg/mL | MIC [12]: 1 µg/mL (≈ 2.96 µM) | MIC [14]: 1 µg/mL (≈ 2.96 µM) | MIC [15]: 0.5 µg/mL (≈ 1.48 µM)

CC(=O)NC[C@H]1CN(c2ccc(N(C)C3CCN(C(=O)/C=C/c4ccccc4)CC3)c(F)c2)C(=O)O1
MIC [1]: 2 µg/mL (≈ 4.04 µM) | MIC [2]: 8 µg/mL (≈ 16.2 µM) | MIC [3]: > 16 µg/mL | MIC [4]: > 16 µg/mL | MIC [5]: 8 µg/mL (≈ 16.2 µM) | MIC [6]: 8 µg/mL (≈ 16.2 µM) | MIC [7]: 4 µg/mL (≈ 8.09 µM) | MIC [8]: 8 µg/mL (≈ 16.2 µM) | MIC [9]: 4 µg/mL (≈ 8.09 µM) | MIC [10]: 8 µg/mL (≈ 16.2 µM) | MIC [11]: > 16 µg/mL | MIC [12]: 8 µg/mL (≈ 16.2 µM) | MIC [13]: 8 µg/mL (≈ 16.2 µM) | MIC [14]: 4 µg/mL (≈ 8.09 µM) | MIC [15]: 8 µg/mL (≈ 16.2 µM)

CC(=O)NC[C@H]1CN(c2ccc(N(C)C3CCNCC3)c(F)c2)C(=O)O1
MIC [1]: > 16 µg/mL | MIC [2]: > 16 µg/mL | MIC [3]: > 16 µg/mL | MIC [4]: > 16 µg/mL | MIC [5]: > 16 µg/mL | MIC [6]: > 16 µg/mL | MIC [7]: > 16 µg/mL | MIC [8]: > 16 µg/mL | MIC [9]: > 16 µg/mL | MIC [10]: > 16 µg/mL | MIC [11]: > 16 µg/mL | MIC [12]: > 16 µg/mL | MIC [13]: > 16 µg/mL | MIC [14]: > 16 µg/mL | MIC [15]: > 16 µg/mL

CC(=O)NC[C@H]1CN(c2ccc(N(C)C3CCN(C(=O)/C=C/c4ccc(CO)o4)CC3)c(F)c2)C(=O)O1
MIC [1]: > 16 µg/mL | MIC [2]: > 16 µg/mL | MIC [3]: > 16 µg/mL | MIC [4]: > 16 µg/mL | MIC [5]: > 16 µg/mL | MIC [6]: > 16 µg/mL | MIC [7]: > 16 µg/mL | MIC [8]: > 16 µg/mL | MIC [9]: > 16 µg/mL | MIC [10]: > 16 µg/mL | MIC [11]: > 16 µg/mL | MIC [12]: > 16 µg/mL | MIC [13]: > 16 µg/mL | MIC [14]: > 16 µg/mL | MIC [15]: > 16 µg/mL

CC(=O)NC[C@H]1CN(c2ccc(N3CCN(Cc4ccc([N+](=O)[O-])o4)CC3)c(F)c2)C(=O)O1 [RANBEZOLID]
MIC [1]: 0.25 µg/mL (≈ 0.542 µM) | MIC [2]: 0.5 µg/mL (≈ 1.08 µM) | MIC [4]: 2 µg/mL (≈ 4.33 µM) | MIC [5]: 1 µg/mL (≈ 2.17 µM) | MIC [6]: 1 µg/mL (≈ 2.17 µM) | MIC [7]: 1 µg/mL (≈ 2.17 µM) | MIC [8]: 1 µg/mL (≈ 2.17 µM) | MIC [9]: 2 µg/mL (≈ 4.33 µM) | MIC [10]: 1 µg/mL (≈ 2.17 µM) | MIC [11]: > 16 µg/mL | MIC [12]: 0.5 µg/mL (≈ 1.08 µM) | MIC [13]: 0.25 µg/mL (≈ 0.542 µM) | MIC [14]: 0.25 µg/mL (≈ 0.542 µM) | MIC [15]: 2 µg/mL (≈ 4.33 µM)

CC(=O)NC[C@H]1CN(c2ccc(N(C)C3CCN(C(=O)/C=C/c4ccco4)CC3)c(F)c2)C(=O)O1
MIC [1]: 2 µg/mL (≈ 4.13 µM) | MIC [2]: > 16 µg/mL | MIC [3]: > 16 µg/mL | MIC [4]: > 16 µg/mL | MIC [5]: > 16 µg/mL | MIC [6]: > 16 µg/mL | MIC [7]: > 16 µg/mL | MIC [8]: > 16 µg/mL | MIC [9]: 8 µg/mL (≈ 16.5 µM) | MIC [10]: > 16 µg/mL | MIC [11]: > 16 µg/mL | MIC [12]: 8 µg/mL (≈ 16.5 µM) | MIC [13]: > 16 µg/mL | MIC [14]: > 16 µg/mL | MIC [15]: > 16 µg/mL
